The array DNA melting data of Ke et al. (doi:10.1101/2024.01.08.574731)

Assays:
[1] = folding enthalpy; higher = less favourable; fluorescence melt of hairpins on a sequencing array, two-state fit; conditions: sodium 0.088 M
Outline: (§1)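 Cy3 fluorescence of library hairpins on a sequenced MiSeq flow cell, with annealed Cy3 and quencher oligos, was imaged in 50 mM Na-HEPES pH 8.0, 25 mM NaCl in 2.5 °C steps up to 60 °C. Signals were normalised to pre-quench Cy3 and to control variants. Melting temperature and folding enthalpy came from bootstrapped two-state fits, inverse-variance combined over four replicates. Fitted temperatures were raised by 9.35 °C to match UV melts.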

[2] = melting temperature; fluorescence melt of hairpins on a sequencing array, two-state fit, raised by 9.35 °C to match UV melts; conditions: sodium 0.088 M
Outline: as §1

| Sequence | folding enthalpy [1] | Tm [2] |
| --- | --- | --- |
| GCAGGGTCGAAAGACTGC (((..(((....)))))) | -23.4 kcal/mol | 45.8 °C |
| GCAGGTACGAAAGTATGC (((..(((....)))))) | -18 kcal/mol | 33.9 °C |
| GCAGGTCGAAAGACTGC (((.(((....)))))) | -29.8 kcal/mol | 55.9 °C |
| GCAGGTGGAAACACCTAC (.(((((....))))).) | -15.4 kcal/mol | 39.3 °C |
| GCAGTACGAAAGTAATGC (((.(((....))).))) | -40 kcal/mol | 55.4 °C |
| GCAGTAGGAAACTGCTGC ((((.((....)).)))) | -31 kcal/mol | 57 °C |
| GCAGTCGAAAGACATGC ((((((....))).))) | -24.1 kcal/mol | 51.5 °C |
| GCAGTCGAAAGACATTGC ((((((....)))..))) | -17.1 kcal/mol | 38.1 °C |
| GCAGTCGGAAACAACTGC (((((.(....).))))) | -32.9 kcal/mol | 46.1 °C |
| GCAGTGCGAAAGCAAGGC ((..(((....)))..)) | -16.1 kcal/mol | 56.7 °C |
| GCAGTGCGAAAGCCCAGC ((.(.((....)).).)) | -15.4 kcal/mol | 38 °C |
| GCAGTGCGAAAGCCGTGC (((..((....))..))) | -21.1 kcal/mol | 46.4 °C |
| GCAGTGCGAAAGCCTTGC (((..((....))..))) | -15.2 kcal/mol | 47.6 °C |
| GCAGTGCGAAAGCTGTGC (((..((....))..))) | -19.4 kcal/mol | 50.2 °C |
| GCAGTGCGAAAGCTTTGC (((..((....))..))) | -14 kcal/mol | 51.2 °C |
| GCAGTGGGAAACCACTAC (.(((((....))))).) | -12.9 kcal/mol | 41.1 °C |
| GCAGTGGGAAACCGTTGC (((..((....))..))) | -19.4 kcal/mol | 38.1 °C |
| GCAGTGGGAAACTGCTGC ((((..(....)..)))) | -27.6 kcal/mol | 58.1 °C |
| GCAGTGTCGAAAGACTGC (((..(((....)))))) | -23 kcal/mol | 48.3 °C |
| GCAGTTACGAAAGTATGC (((..(((....)))))) | -21.6 kcal/mol | 33.9 °C |
| GCAGTTCGAAAGAAATGC (((.(((....))).))) | -36.8 kcal/mol | 54.2 °C |
| GCAGTTGCGAAAGCATGC (((..(((....)))))) | -16.8 kcal/mol | 42 °C |
| GCAGTTGGAAACAGTTGC (((..((....))..))) | -13.8 kcal/mol | 29.7 °C |

| Sequence | folding enthalpy [1] | Tm [2] |
| --- | --- | --- |
| GCATACACGAAAGTGTGC (((..(((....)))))) | -16.1 kcal/mol | 45.9 °C |
| GCATACCGAAAGGTGTGC (((.(((....))).))) | -43.2 kcal/mol | 63.3 °C |
| GCATACGAAAGTAACTGC ((((((....)))..))) | -13.6 kcal/mol | 31.1 °C |
| GCATACGAAAGTAATGC ((((((....))).))) | -35.4 kcal/mol | 50.1 °C |
| GCATACGAAAGTACTGC ((((((....))).))) | -22.4 kcal/mol | 41.4 °C |
| GCATACGAAAGTACTTGC ((((((....)))..))) | -11.7 kcal/mol | 30.8 °C |
| GCATACGAAAGTAGATGC ((((((....)))..))) | -27.1 kcal/mol | 41.1 °C |
| GCATACGAAAGTAGGTGC ((((((....)))..))) | -27.1 kcal/mol | 40.4 °C |
| GCATAGCGAAAGCAATGC ((((.((....)).)))) | -23.1 kcal/mol | 60.4 °C |
| GCATAGCGAAAGCCGTGC (((..((....))..))) | -17.5 kcal/mol | 39.6 °C |
| GCATAGCGAAAGCGAAGC ((.(.((....)).).)) | -22.6 kcal/mol | 58.1 °C |
| GCATAGCGAAAGCGTTGC (((..((....))..))) | -27.1 kcal/mol | 56.8 °C |
| GCATAGCGAAAGCTAAGC ((.((((....)))).)) | -16.2 kcal/mol | 51.2 °C |
| GCATAGCGAAAGCTGGGC ((..(((....)))..)) | -18.1 kcal/mol | 56.5 °C |
| GCATAGCGAAAGCTTTGC (((.(((....))).))) | -41.9 kcal/mol | 53.4 °C |
| GCATAGGAAACTATGC ((((((....)))))) | -35.4 kcal/mol | 53.7 °C |
| GCATAGGGAAACTTGTGC (((.(.(....).).))) | -13 kcal/mol | 29.9 °C |
| GCATATGCGAAAGCATGC (((..(((....)))))) | -14.8 kcal/mol | 48.2 °C |
| GCATATGGAAACATACGC ((.((((....)))).)) | -26.3 kcal/mol | 35.4 °C |
| GCATATTCGAAAGAATGC (((..(((....)))))) | -18.7 kcal/mol | 34 °C |
| GCATCACCGAAAGGTTGC (((..(((....)))))) | -19.1 kcal/mol | 37.4 °C |
| GCATCCCGAAAGGGTGC (((.(((....)))))) | -15.5 kcal/mol | 61.5 °C |
| GCATCCCGAAAGGGTTGC (((.(((....))).))) | -30.1 kcal/mol | 60.1 °C |

| Sequence | folding enthalpy [1] | Tm [2] |
| --- | --- | --- |
| GCATCCGAAAGGACTTGC ((((((....)))..))) | -19.4 kcal/mol | 32.9 °C |
| GCATCGACGAAAGTCTGC (((..(((....)))))) | -15.8 kcal/mol | 33.6 °C |
| GCATCGCCGAAAGGCTGC (((..(((....)))))) | -14.1 kcal/mol | 43.4 °C |
| GCATCGCGAAAGCCACGC ((.(.((....)).).)) | -10.2 kcal/mol | 26.5 °C |
| GCATCGCGAAAGCGACGC ((.((((....)))).)) | -21.4 kcal/mol | 63.9 °C |
| GCATCGCGAAAGCGCAGC ((..(((....)))..)) | -12.6 kcal/mol | 39.9 °C |
| GCATCGCGAAAGCGTGC (((.(((....)))))) | -19.7 kcal/mol | 63.8 °C |
| GCATCGCGAAAGCGTTGC (((.(((....))).))) | -44.2 kcal/mol | 58.5 °C |
| GCATCGCGAAAGCTAGGC ((.(.((....)).).)) | -14 kcal/mol | 42.8 °C |
| GCATCGCGAAAGCTATGC ((((.((....)).)))) | -24.1 kcal/mol | 59 °C |
| GCATCGGGAAACCGGTGC (((.(((....))).))) | -44.5 kcal/mol | 59.1 °C |
| GCATCGTCGAAAGACTGC (((..(((....)))))) | -15.8 kcal/mol | 36.8 °C |
| GCATCTCCGAAAGGATGC (((..(((....)))))) | -28.6 kcal/mol | 46.1 °C |
| GCATCTCGAAAGAGGTGC (((.(((....))).))) | -37.4 kcal/mol | 59.8 °C |
| GCATGACCGAAAGGTTGC (((..(((....)))))) | -18.6 kcal/mol | 41.5 °C |
| GCATGACGAAAGTCGTGC (((.(((....))).))) | -42 kcal/mol | 63.6 °C |
| GCATGACGAAAGTCTGC (((.(((....)))))) | -29 kcal/mol | 53.9 °C |
| GCATGAGGAAACTCACGC ((.((((....)))).)) | -28 kcal/mol | 41.3 °C |
| GCATGCCGAAAGGCTGC (((.(((....)))))) | -21.6 kcal/mol | 65.7 °C |
| GCATGCGAAAGCAAATGC ((((((....)))..))) | -24.9 kcal/mol | 52.6 °C |
| GCATGCGAAAGCATATGC ((((((....)))..))) | -20.1 kcal/mol | 50.1 °C |
| GCATGCGAAAGCATTTGC ((((((....)))..))) | -14.4 kcal/mol | 42.3 °C |
| GCATGCGGAAACGTGTGC (((..((....))..))) | -37.8 kcal/mol | 50.4 °C |

| Sequence | folding enthalpy [1] | Tm [2] |
| --- | --- | --- |
| GCATGGCGAAAGCCTTGC (((.(((....))).))) | -35.4 kcal/mol | 60.8 °C |
| GCATGGCGAAAGCGATGC ((((.((....)).)))) | -22 kcal/mol | 64.2 °C |
| GCATGGGGAAACCCATAC (.(((((....))))).) | -15.6 kcal/mol | 36.5 °C |
| GCATGGGGAAACCTATGC ((((.((....)).)))) | -39.4 kcal/mol | 50.8 °C |
| GCATGTGCGAAAGCATGC (((..(((....)))))) | -18.3 kcal/mol | 52.2 °C |
| GCATGTTCGAAAGAATGC (((..(((....)))))) | -24 kcal/mol | 30.8 °C |
| GCATTAGCGAAAGCTTGC (((..(((....)))))) | -18.1 kcal/mol | 40 °C |
| GCATTAGGAAACTAATGC (((((((....))))))) | -44.6 kcal/mol | 55.6 °C |
| GCATTCCGAAAGGATGC (((.(((....)))))) | -30.7 kcal/mol | 53.7 °C |
| GCATTCGAAAGAACTGC ((((((....))).))) | -28.2 kcal/mol | 34.9 °C |
| GCATTCGAAAGAATCTGC ((((((....)))..))) | -21.5 kcal/mol | 34.5 °C |
| GCATTCGAAAGAATTGC ((((((....))).))) | -19.5 kcal/mol | 41.1 °C |
| GCATTGAAAAATGC (((((....))))) | -31.2 kcal/mol | 49.2 °C |
| GCATTGACGAAAGTCTGC (((..(((....)))))) | -16.5 kcal/mol | 38.9 °C |
| GCATTGCGAAAGCAAAGC ((.((((....)))).)) | -18.6 kcal/mol | 58 °C |
| GCATTGCGAAAGCAACGC ((.((((....)))).)) | -26.7 kcal/mol | 60.4 °C |
| GCATTGCGAAAGCAGGGC ((..(((....)))..)) | -20.7 kcal/mol | 51 °C |
| GCATTGCGAAAGCATAGC ((..(((....)))..)) | -19 kcal/mol | 48.8 °C |
| GCATTGCGAAAGCATGC (((.(((....)))))) | -34.3 kcal/mol | 55.7 °C |
| GCATTGCGAAAGCCATGC ((((.((....)).)))) | -29.1 kcal/mol | 58.4 °C |
| GCATTGCGAAAGCGTTGC (((..((....))..))) | -21.9 kcal/mol | 47.5 °C |
| GCATTGCGAAAGCTAGGC ((.(.((....)).).)) | -17.9 kcal/mol | 48.7 °C |
